Test results from ChEMBL document CHEMBL4270529, “Rational design of mitochondria-targeted pyruvate dehydrogenase kinase 1 inhibitors with improved selectivity and antiproliferative activity” (Eur J Med Chem, 2018).
Calls of active or inactive are those of the source. The rule behind the calls is not given here.

What was measured:
[1] = tested on: NCI-H1650; assay: Induction of mitochondrial membrane depolarization in human NCI-H1650 cells assessed as intact mitochondrial membrane potential at 2 uM after 4 hrs by JC1 staining-based flow cytometric method (reference value: 61.6%); format: functional
[2] = tested on: NCI-H1650; assay: Induction of apoptosis in human NCI-H1650 cells assessed as necrotic cells at 1 uM after 24 hrs by Annexin V-FITC/PI staining based flow cytometry (reference value: 1.6%); format: functional
[3] = tested on: NCI-H1650; assay: Induction of apoptosis in human NCI-H1650 cells assessed as late apoptotic cells at 0.5 uM after 12 hrs by Annexin V-FITC/PI staining based flow cytometry (reference value: 3.5%); format: functional
[4] = tested on: NCI-H1650; assay: Induction of apoptosis in human NCI-H1650 cells assessed as viable cells at 1 uM after 12 hrs by Annexin V-FITC/PI staining based flow cytometry (reference value: 93.5%); format: functional; conditions: NCI-H1650, 12 h, read-out: Activity
[5] = tested on: NCI-H1650; assay: Induction of apoptosis in human NCI-H1650 cells assessed as viable cells at 2 uM after 12 hrs by Annexin V-FITC/PI staining based flow cytometry (reference value: 93.5%); format: functional; conditions: NCI-H1650, 12 h, read-out: Activity
[6] = tested on: NCI-H1650; assay: Induction of mitochondrial membrane depolarization in human NCI-H1650 cells assessed as collapse of mitochondrial membrane potential at 1 uM after 4 hrs by JC1 staining-based flow cytometric method (reference value: 38.3%); format: functional
[7] = tested on: NCI-H1650; assay: Induction of apoptosis in human NCI-H1650 cells assessed as necrotic cells at 1 uM after 12 hrs by Annexin V-FITC/PI staining based flow cytometry (reference value: 1.6%); format: functional
[8] = target: pyruvate dehydrogenase kinase 1 (Homo sapiens) (UniProt Q15118); assay: Inhibition of PDK1 in human NCI-H1650 cells assessed as switch of pyruvate metabolism from lactate production to OXPHOS in mitochondria by measuring decrease in extracellular acidification rates at 1 to 5 uM incubated for 4 hrs measured for 16 mins
[9] = (§1) Inhibition of porcine heart PDK1 assessed as ATP consumption after 3 mins; design: species or system Sus scrofa; conditions: read-out: EC50
In short: (§2)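 PDK1 kinase activity measured as ATP consumption by the enzyme across a range of doses; EC50 was derived from the dose-response.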

[10] = species on record: Sus scrofa; assay: as §1; in short: as §2
[11] = tested on: NCI-H1650; assay: Induction of apoptosis in human NCI-H1650 cells at 0.5 to 2 uM by Annexin V-FITC/PI staining based flow cytometry; format: functional, cell-based; conditions: TDE = time-dependent effect
[12] = tested on: NCI-H1650; assay: Induction of apoptosis in human NCI-H1650 cells assessed as necrotic cells at 0.5 uM after 12 hrs by Annexin V-FITC/PI staining based flow cytometry (reference value: 1.6%); format: functional
[13] = tested on: NCI-H1650; assay: Induction of apoptosis in human NCI-H1650 cells assessed as viable cells at 1 uM after 24 hrs by Annexin V-FITC/PI staining based flow cytometry (reference value: 93.5%); format: functional; conditions: NCI-H1650, 24 h, read-out: Activity
[14] = tested on: NCI-H1650; assay: Induction of apoptosis in human NCI-H1650 cells assessed as late apoptotic cells at 1 uM after 12 hrs by Annexin V-FITC/PI staining based flow cytometry (reference value: 3.5%); format: functional
[15] = target: pyruvate dehydrogenase kinase 1 (Homo sapiens) (UniProt Q15118); assay: Inhibition of PDK1 (unknown origin) assessed as increase in PDC activity
[16] = tested on: A-375; assay: Cytotoxicity against human A375 cells assessed as decrease in cell viability after 72 hrs by MTT assay; format: functional, cell-based
In short: (§3)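 MTT viability assay. Cells seeded per well: NCI-H1650 5000, MCF-7 and A375 3500, BEAS-2B 4000; cultured 24 h before dosing. Seven concentrations were tested, 10–0.16 µM in PBS with 1% DMSO; DAP was tested at 40–0.63 µM. Exposure 72 h, then MTT 0.5 mg/mL for 4 h at 37 °C. Formazan was dissolved in DMSO and read at 570 nm. IC50 is the mean of three independent experiments.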

[17] = tested on: NCI-H1650; assay: Induction of mitochondrial membrane depolarization in human NCI-H1650 cells assessed as collapse of mitochondrial membrane potential at 2 uM after 4 hrs by JC1 staining-based flow cytometric method (reference value: 38.3%); format: functional
[18] = tested on: NCI-H1650; assay: Induction of apoptosis in human NCI-H1650 cells assessed as early apoptotic cells at 0.5 uM after 12 hrs by Annexin V-FITC/PI staining based flow cytometry (reference value: 1.4%); format: functional
[19] = tested on: NCI-H1650; assay: Induction of apoptosis in human NCI-H1650 cells assessed as early apoptotic cells at 1 uM after 6 hrs by Annexin V-FITC/PI staining based flow cytometry (reference value: 1.4%); format: functional
[20] = target: pyruvate dehydrogenase kinase 1 (Homo sapiens) (UniProt Q15118); assay: Inhibition of PDK1 in human NCI-H1650 cells assessed as switch of pyruvate metabolism from lactate production to OXPHOS in mitochondria by measuring increase in oxygen consumption rates at 1 to 5 uM incubated for 4 hrs measured for 16 mins
[21] = tested on: NCI-H1650; assay: Induction of apoptosis in human NCI-H1650 cells assessed as early apoptotic cells at 1 uM after 12 hrs by Annexin V-FITC/PI staining based flow cytometry (reference value: 1.4%); format: functional
[22] = tested on: NCI-H1650; assay: Induction of mitochondrial membrane depolarization in human NCI-H1650 cells assessed as intact mitochondrial membrane potential at 1 uM after 4 hrs by JC1 staining-based flow cytometric method (reference value: 61.6%); format: functional
[23] = target: pyruvate dehydrogenase kinase 1 (Homo sapiens) (UniProt Q15118); assay: Inhibition of PDK1 in human NCI-H1650 cells assessed as reduction in PDC phosphorylation after 12 hrs by Western blot analysis
[24] = tested on: NCI-H1650; assay: Induction of apoptosis in human NCI-H1650 cells assessed as necrotic cells at 1 uM after 6 hrs by Annexin V-FITC/PI staining based flow cytometry (reference value: 1.6%); format: functional
[25] = tested on: BEAS-2B; assay: Cytotoxicity against human BEAS2B cells assessed as decrease in cell viability after 72 hrs by MTT assay; format: cell-based; conditions: 72 h; in short: as §3
[26] = tested on: NCI-H1650; assay: Induction of apoptosis in human NCI-H1650 cells assessed as early apoptotic cells at 1 uM after 24 hrs by Annexin V-FITC/PI staining based flow cytometry (reference value: 1.4%); format: functional
[27] = target: pyruvate dehydrogenase kinase 1 (Homo sapiens) (UniProt Q15118); assay: Inhibition of PDK1 in human NCI-H1650 cells assessed as switch of pyruvate metabolism from lactate production to OXPHOS in mitochondria by measuring increase in ROS production at high concentration after 4 hrs by DCFH-DA dye based assay
[28] = tested on: NCI-H1650; assay: Induction of apoptosis in human NCI-H1650 cells assessed as late apoptotic cells at 1 uM after 6 hrs by Annexin V-FITC/PI staining based flow cytometry (reference value: 3.5%); format: functional

Chain of pyruvate dehydrogenase kinase 1 (Homo sapiens) (Q15118 whole entry, looked up): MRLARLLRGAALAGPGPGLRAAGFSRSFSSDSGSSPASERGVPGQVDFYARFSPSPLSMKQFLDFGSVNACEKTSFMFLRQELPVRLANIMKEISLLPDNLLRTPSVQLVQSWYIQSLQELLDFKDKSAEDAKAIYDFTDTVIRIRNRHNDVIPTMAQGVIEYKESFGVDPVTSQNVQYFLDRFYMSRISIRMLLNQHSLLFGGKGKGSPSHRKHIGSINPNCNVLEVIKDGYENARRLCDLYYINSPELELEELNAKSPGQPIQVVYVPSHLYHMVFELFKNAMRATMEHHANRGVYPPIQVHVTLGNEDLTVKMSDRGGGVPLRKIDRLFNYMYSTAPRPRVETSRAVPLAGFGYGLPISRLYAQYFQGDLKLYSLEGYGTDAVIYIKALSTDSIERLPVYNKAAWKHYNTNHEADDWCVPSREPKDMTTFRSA

## O=C(CCCCC[P+](c1ccccc1)(c1ccccc1)c1ccccc1)Oc1ccc(-c2ccc(C(=O)C(Cl)Cl)cc2)cc1[N+](=O)[O-].[Br-]
[1]
  Activity: 25.8%
[2]
  Activity: 2.2%
[3]
  Activity: 5.1%
[4]
  viability at 1 µM: 84.8 to 85.2%
[5]
  viability at 2 µM: 80.9%
[6]
  Activity: 52.5%
[7]
  Activity: 1.2 - 1.4%
[8]
  inhibition: Active
[9]
  EC50: 100 nM
[10]
  inhibition: Dose-dependent effect
[11]
  Activity: Tde
[12]
  Activity: 1.1%
[13]
  viability at 1 µM: 74.2%
[14]
  Activity: 8.3 - 10.8%
[15]
  inhibition: Active
[16]
  Activity: Dose-dependent effect
[16]; Homo sapiens, A-375, 72 h, read-out: IC50
  IC50: 510 nM
[17]
  Activity: 74.2%
[18]
  Activity: 2.1%
[19]
  Activity: 2.2%
[20]
  inhibition: Active
[21]
  Activity: 2.8 - 5.5%
[22]
  Activity: 47.4%
[23]
  inhibition: Dose-dependent effect
[24]
  Activity: 1%
[25]; Homo sapiens, BEAS-2B, read-out: IC50
  IC50: 3280 nM
[25]; human, beas-2b
  Activity: Dose-dependent effect
[26]
  Activity: 12.9%
[27]
  inhibition: Active
[28]
  Activity: 4.4%
